{"source": "ChEMBL document CHEMBL4043093", "about": "“2-Oxo-3, 4-dihydropyrimido[4, 5-d]pyrimidinyl derivatives as new irreversible pan fibroblast growth factor receptor (FGFR) inhibitors” (Eur J Med Chem, 2017)", "key": {"[1]": {"tested_on": "Tyrosine-protein kinase ABL1 (Homo sapiens), P00519 [F317L]", "assay": "Inhibition of human non-phosphorylated ABL1 F317L mutant (S229 to K512 residues) expressed in HEK293 cells assessed as residual activity at 1000 nM after 30 mins by Kinomescan method relative to control", "assay_type": "cell-based", "summary_of_the_method": "(§1)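 KINOMEscan binding panel of 456 kinases, with the test compound at a single concentration of 1 µM. Read-out is Percent Control.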"}, "[2]": {"target": "Protein-tyrosine kinase 6 (Homo sapiens) (UniProt Q13882)", "assay": "Inhibition of wild-type human partial length BRK (L166 to T451 residues) expressed in Escherichia coli BL21 assessed as residual activity at 1000 nM after 30 mins by Kinomescan method relative to control"}, "[3]": {"target": "Cyclin-dependent kinase 7 (Homo sapiens) (UniProt P50613)", "assay": "Inhibition of wild-type human full length CDK7 (M1 to L344 residues) expressed in HEK293 cells assessed as residual activity at 1000 nM after 30 mins by Kinomescan method relative to control", "assay_type": "cell-based", "summary_of_the_method": "(§2)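 Single-point screen at a fixed 1 µM, run within a 456-kinase DiscoveRx KINOMEscan panel. Each kinase's read-out is Percent Control, i.e. signal relative to a control without compound. Hits were scored by a Percent Control < 35 cut-off, and an S(35) selectivity score was calculated across the non-mutant kinases.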"}, "[4]": {"target": "Cyclin-dependent kinase 9 (Homo sapiens) (UniProt P50750)", "assay": "Inhibition of wild-type human full length CDK9 (M1 to F372 residues) expressed in Escherichia coli BL21 assessed as residual activity at 1000 nM after 30 mins by Kinomescan method relative to control", "summary_of_the_method": "as §2"}, "[5]": {"target": "Ephrin type-A receptor 1 (Homo sapiens) (UniProt P21709)", "assay": "Inhibition of wild-type human partial length EPHA1 (V588 to I913 residues) expressed in Escherichia coli BL21 assessed as residual activity at 1000 nM after 30 mins by Kinomescan method relative to control"}, "[6]": {"target": "Ephrin type-A receptor 2 (Homo sapiens) (UniProt P29317)", "sequence (P29317 whole entry, the tested form may be a part)": "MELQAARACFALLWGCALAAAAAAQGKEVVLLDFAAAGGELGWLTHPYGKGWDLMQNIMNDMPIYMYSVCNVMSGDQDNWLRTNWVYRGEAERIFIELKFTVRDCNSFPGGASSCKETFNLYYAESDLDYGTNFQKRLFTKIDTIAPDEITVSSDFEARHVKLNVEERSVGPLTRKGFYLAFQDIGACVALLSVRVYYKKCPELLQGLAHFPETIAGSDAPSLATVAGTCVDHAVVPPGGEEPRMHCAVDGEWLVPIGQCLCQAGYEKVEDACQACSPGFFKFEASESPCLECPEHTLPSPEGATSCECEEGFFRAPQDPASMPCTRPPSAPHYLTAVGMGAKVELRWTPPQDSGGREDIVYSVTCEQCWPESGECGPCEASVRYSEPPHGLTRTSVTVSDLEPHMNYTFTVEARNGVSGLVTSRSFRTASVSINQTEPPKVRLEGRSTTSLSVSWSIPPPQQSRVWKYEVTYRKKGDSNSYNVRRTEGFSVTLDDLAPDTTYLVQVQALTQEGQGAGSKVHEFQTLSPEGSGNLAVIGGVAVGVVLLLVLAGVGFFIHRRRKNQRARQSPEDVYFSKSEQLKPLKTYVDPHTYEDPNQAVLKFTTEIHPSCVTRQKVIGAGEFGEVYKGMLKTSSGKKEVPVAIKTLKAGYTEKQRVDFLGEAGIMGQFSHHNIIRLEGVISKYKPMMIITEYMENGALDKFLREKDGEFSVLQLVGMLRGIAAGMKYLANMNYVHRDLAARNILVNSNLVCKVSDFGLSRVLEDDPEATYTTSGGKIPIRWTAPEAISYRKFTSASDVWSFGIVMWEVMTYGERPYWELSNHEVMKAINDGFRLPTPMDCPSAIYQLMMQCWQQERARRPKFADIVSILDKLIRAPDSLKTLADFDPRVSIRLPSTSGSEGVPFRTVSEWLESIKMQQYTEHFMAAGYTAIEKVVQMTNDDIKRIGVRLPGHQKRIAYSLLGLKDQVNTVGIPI", "assay": "Inhibition of wild-type human partial length EPHA2 (T593 to V891 residues) expressed in Escherichia coli BL21 assessed as residual activity at 1000 nM after 30 mins by Kinomescan method relative to control"}, "[7]": {"target": "Rhodopsin kinase GRK1 (Homo sapiens) (UniProt Q15835)", "sequence (Q15835 whole entry, the tested form may be a part)": "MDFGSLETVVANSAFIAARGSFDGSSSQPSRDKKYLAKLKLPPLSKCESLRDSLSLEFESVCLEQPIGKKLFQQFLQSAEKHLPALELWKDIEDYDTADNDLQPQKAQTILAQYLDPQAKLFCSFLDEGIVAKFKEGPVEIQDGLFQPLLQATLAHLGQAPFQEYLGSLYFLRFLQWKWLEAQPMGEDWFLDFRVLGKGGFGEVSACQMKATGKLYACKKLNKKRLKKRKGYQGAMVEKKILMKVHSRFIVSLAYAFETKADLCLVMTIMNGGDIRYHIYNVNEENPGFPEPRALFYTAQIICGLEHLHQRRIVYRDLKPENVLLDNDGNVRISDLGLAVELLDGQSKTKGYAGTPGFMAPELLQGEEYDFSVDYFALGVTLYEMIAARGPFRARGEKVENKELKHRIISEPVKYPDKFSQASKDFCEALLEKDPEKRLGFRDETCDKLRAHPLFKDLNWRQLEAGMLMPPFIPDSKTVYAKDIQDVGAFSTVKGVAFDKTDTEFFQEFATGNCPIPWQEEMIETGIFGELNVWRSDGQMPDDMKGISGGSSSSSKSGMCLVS", "assay": "Inhibition of wild-type human full length GRK1 (M1 to S563 residues) expressed in HEK293 cells assessed as residual activity at 1000 nM after 30 mins by Kinomescan method relative to control", "assay_type": "cell-based", "summary_of_the_method": "(§3)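 Single-concentration screen at 1 µM across a 456-kinase KINOMEscan panel. The read-out is Percent Control for each kinase.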"}, "[8]": {"target": "Insulin receptor-related protein (Homo sapiens) (UniProt P14616)", "assay": "Inhibition of wild-type human partial length INSRR (R950 to E1278 residues) expressed in Escherichia coli BL21 assessed as residual activity at 1000 nM after 30 mins by Kinomescan method relative to control"}, "[9]": {"target": "Interleukin-1 receptor-associated kinase 3 (Homo sapiens) (UniProt Q9Y616)", "sequence (Q9Y616 whole entry, the tested form may be a part)": "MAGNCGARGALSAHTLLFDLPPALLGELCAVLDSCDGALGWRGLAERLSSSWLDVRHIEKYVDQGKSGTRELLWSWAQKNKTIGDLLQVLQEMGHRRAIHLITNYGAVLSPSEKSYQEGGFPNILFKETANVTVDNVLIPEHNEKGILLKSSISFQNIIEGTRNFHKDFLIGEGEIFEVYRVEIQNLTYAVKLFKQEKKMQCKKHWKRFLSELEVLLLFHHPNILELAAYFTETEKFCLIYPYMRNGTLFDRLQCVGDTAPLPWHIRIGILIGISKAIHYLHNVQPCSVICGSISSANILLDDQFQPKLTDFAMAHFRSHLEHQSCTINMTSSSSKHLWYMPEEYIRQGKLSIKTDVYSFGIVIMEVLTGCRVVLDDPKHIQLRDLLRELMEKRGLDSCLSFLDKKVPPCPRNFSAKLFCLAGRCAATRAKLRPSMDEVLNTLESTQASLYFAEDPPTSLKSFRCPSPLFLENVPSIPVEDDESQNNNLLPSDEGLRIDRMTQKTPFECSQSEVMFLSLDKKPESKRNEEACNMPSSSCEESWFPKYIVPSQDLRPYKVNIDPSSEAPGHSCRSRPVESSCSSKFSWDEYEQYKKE", "assay": "Inhibition of wild-type human partial length IRAK3 (V147 to E596 residues) expressed in Escherichia coli BL21 assessed as residual activity at 1000 nM after 30 mins by Kinomescan method relative to control"}, "[10]": {"target": "MAP/microtubule affinity-regulating kinase 4 (Homo sapiens) (UniProt Q96L34)", "assay": "Inhibition of wild-type human partial length MARK4 (K29 to G340 residues) expressed in Escherichia coli BL21 assessed as residual activity at 1000 nM after 30 mins by Kinomescan method relative to control"}, "[11]": {"tested_on": "Hepatocyte growth factor receptor (Homo sapiens), P08581 [M1250T]", "assay": "Inhibition of human partial length MET M1250T mutant (D1010 to S1367 residues) expressed in Escherichia coli BL21 assessed as residual activity at 1000 nM after 30 mins by Kinomescan method relative to control", "summary_of_the_method": "as §1"}, "[12]": {"target": "Myosin-IIIa (Homo sapiens) (UniProt Q8NEV4)", "assay": "Inhibition of wild-type human partial length MYO3A (M1 to K338 residues) expressed in Escherichia coli BL21 assessed as residual activity at 1000 nM after 30 mins by Kinomescan method relative to control"}, "[13]": {"target": "Serine/threonine-protein kinase Nek3 (Homo sapiens) (UniProt P51956)", "assay": "Inhibition of wild-type human full length NEK3 (M1 to R506 residues) expressed in HEK293 cells assessed as residual activity at 1000 nM after 30 mins by Kinomescan method relative to control", "assay_type": "cell-based", "summary_of_the_method": "as §3"}, "[14]": {"target": "Serine/threonine-protein kinase PAK 1 (Homo sapiens) (UniProt Q13153)", "assay": "Inhibition of wild-type human partial length PAK1 (S149 to H545 residues) expressed in Escherichia coli BL21 assessed as residual activity at 1000 nM after 30 mins by Kinomescan method relative to control"}, "[15]": {"target": "Serine/threonine-protein kinase PAK 3 (Homo sapiens) (UniProt O75914)", "sequence (O75914 whole entry, looked up, the tested form may be a part)": "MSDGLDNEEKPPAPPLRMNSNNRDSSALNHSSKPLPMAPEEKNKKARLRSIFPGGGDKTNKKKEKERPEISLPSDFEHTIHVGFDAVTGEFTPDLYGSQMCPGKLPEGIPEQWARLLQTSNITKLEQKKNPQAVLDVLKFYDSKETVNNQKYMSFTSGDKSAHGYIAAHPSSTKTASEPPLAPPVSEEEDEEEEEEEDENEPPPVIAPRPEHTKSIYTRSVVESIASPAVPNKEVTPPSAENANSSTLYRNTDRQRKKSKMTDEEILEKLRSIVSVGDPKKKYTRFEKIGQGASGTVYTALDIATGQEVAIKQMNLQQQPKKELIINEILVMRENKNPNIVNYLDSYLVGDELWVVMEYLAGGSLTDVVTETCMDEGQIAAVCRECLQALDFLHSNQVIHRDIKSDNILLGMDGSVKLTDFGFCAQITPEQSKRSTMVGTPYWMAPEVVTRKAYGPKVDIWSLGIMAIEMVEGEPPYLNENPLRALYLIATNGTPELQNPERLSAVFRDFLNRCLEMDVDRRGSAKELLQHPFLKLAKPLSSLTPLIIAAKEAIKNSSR", "assay": "Inhibition of wild-type human full length PAK3 (M1 to R544 residues) expressed in Escherichia coli BL21 assessed as residual activity at 1000 nM after 30 mins by Kinomescan method relative to control", "summary_of_the_method": "as §3"}, "[16]": {"tested_on": "Phosphatidylinositol 4,5-bisphosphate 3-kinase catalytic subunit alpha isoform (Homo sapiens), P42336 [H1047L]", "sequence (P42336 whole entry H1047L, the tested form may be a part, canonical isoform)": "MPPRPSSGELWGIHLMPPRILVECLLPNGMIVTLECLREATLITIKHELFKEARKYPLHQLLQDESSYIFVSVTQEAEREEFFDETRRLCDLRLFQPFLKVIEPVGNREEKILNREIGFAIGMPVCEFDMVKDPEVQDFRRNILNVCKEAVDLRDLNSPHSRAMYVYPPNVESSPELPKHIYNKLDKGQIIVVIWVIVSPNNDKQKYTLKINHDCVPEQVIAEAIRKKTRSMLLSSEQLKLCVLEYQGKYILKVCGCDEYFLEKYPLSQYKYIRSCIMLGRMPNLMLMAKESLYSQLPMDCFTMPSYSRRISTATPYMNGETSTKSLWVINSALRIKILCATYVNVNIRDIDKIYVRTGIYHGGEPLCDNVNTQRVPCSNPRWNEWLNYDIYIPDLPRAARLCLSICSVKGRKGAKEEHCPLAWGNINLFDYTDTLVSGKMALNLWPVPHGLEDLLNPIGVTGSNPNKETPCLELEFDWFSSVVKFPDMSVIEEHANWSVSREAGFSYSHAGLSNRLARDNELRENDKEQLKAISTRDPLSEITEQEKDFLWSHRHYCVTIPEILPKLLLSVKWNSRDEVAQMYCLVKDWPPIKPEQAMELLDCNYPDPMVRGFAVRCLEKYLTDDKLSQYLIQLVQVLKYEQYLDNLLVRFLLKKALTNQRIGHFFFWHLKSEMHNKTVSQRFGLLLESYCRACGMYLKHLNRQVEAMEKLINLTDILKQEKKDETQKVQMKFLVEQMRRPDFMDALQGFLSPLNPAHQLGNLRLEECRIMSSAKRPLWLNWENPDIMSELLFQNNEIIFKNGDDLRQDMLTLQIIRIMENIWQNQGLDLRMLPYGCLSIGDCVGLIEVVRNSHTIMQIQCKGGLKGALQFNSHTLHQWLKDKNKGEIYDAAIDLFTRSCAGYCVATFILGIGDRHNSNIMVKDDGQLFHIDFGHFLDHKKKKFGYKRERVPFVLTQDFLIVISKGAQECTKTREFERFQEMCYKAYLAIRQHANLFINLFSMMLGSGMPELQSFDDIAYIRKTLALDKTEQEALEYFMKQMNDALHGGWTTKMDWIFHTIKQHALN", "assay": "Inhibition of human partial length PIK3CA H1047L mutant (R108 to N1068 residues) expressed in HEK293 cells assessed as residual activity at 1000 nM after 30 mins by Kinomescan method relative to control", "assay_type": "cell-based", "summary_of_the_method": "as §1"}, "[17]": {"target": "Rho-associated protein kinase 1 (Homo sapiens) (UniProt Q13464)", "assay": "Inhibition of wild-type human partial length ROCK1 (M1 to R415 residues) expressed in HEK293 cells assessed as residual activity at 1000 nM after 30 mins by Kinomescan method relative to control", "assay_type": "cell-based"}, "[18]": {"target": "Ribosomal protein S6 kinase alpha-4 (Homo sapiens) (UniProt O75676)", "sequence (O75676 whole entry, looked up, the tested form may be a part)": "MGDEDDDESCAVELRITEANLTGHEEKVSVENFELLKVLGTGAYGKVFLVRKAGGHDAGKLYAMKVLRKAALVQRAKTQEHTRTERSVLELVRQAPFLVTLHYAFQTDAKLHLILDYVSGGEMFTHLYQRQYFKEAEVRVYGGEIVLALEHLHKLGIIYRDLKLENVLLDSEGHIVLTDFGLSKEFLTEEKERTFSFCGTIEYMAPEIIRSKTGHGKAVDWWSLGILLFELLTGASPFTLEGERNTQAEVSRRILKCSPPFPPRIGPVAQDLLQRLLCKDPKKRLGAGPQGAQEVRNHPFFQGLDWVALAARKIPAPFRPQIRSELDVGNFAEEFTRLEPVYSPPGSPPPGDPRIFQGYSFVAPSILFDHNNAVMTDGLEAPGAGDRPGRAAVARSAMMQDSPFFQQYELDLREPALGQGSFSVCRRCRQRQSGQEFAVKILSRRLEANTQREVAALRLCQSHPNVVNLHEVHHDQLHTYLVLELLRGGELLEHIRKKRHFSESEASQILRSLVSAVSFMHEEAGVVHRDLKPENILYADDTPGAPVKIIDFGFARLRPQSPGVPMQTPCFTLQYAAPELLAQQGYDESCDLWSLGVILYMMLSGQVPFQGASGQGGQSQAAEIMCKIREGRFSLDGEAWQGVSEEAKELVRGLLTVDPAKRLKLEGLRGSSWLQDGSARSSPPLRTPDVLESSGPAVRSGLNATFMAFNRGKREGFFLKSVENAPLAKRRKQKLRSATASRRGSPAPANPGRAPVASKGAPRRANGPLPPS", "assay": "Inhibition of wild-type human partial length C-terminal RPS6KA4 kinase domain 2 (M375 to T705 residues) expressed in HEK293 cells assessed as residual activity at 1000 nM after 30 mins by Kinomescan method relative to control", "assay_type": "cell-based"}, "[19]": {"target": "Tyrosine-protein kinase Srms (Homo sapiens) (UniProt Q9H3Y6)", "sequence (Q9H3Y6 whole entry, the tested form may be a part)": "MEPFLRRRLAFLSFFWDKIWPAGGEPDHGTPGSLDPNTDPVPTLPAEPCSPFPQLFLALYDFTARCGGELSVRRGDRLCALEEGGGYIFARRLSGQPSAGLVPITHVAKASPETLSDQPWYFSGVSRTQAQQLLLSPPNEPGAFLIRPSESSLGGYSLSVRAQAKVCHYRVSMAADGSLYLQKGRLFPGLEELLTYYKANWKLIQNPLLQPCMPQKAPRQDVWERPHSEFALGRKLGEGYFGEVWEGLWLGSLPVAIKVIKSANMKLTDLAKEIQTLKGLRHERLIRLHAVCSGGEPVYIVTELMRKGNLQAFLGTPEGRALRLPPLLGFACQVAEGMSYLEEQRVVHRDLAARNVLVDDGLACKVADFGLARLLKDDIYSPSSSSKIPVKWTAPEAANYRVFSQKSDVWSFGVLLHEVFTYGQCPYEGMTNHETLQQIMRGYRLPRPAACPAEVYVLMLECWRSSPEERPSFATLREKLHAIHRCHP", "assay": "Inhibition of wild-type human partial length SRMS (L208 to P488 residues) expressed in HEK293 cells assessed as residual activity at 1000 nM after 30 mins by Kinomescan method relative to control", "assay_type": "cell-based"}, "[20]": {"target": "Dual specificity protein kinase TTK (Homo sapiens) (UniProt P33981)", "assay": "Inhibition of wild-type human partial length TTK (N505 to V798 residues) expressed in Escherichia coli BL21 assessed as residual activity at 1000 nM after 30 mins by Kinomescan method relative to control"}, "[21]": {"target": "Wee1-like protein kinase (Homo sapiens) (UniProt P30291)", "assay": "Inhibition of wild-type human partial length WEE1 (M291 to K575 residues) expressed in Escherichia coli BL21 assessed as residual activity at 1000 nM after 30 mins by Kinomescan method relative to control"}}, "data": [{"smiles": "COc1cc(OC)c(Cl)c(N2Cc3cnc(Nc4ccc(F)cc4)nc3N(C3CCN(C(=O)/C=C/CN(C)C)CC3)C2=O)c1Cl", "values": [{"measurement": "Activity", "setting": "[1]", "value": 96, "unit": "%"}, {"measurement": "Activity", "setting": "[2]", "value": 100, "unit": "%"}, {"measurement": "Activity", "setting": "[3]", "value": 100, "unit": "%"}, {"measurement": "Activity", "setting": "[4]", "value": 97, "unit": "%"}, {"measurement": "Activity", "setting": "[5]", "value": 82, "unit": "%"}, {"measurement": "Activity", "setting": "[6]", "value": 100, "unit": "%"}, {"measurement": "Activity", "setting": "[7]", "value": 79, "unit": "%"}, {"measurement": "Activity", "setting": "[8]", "value": 52, "unit": "%"}, {"measurement": "Activity", "setting": "[9]", "value": 100, "unit": "%"}, {"measurement": "Activity", "setting": "[10]", "value": 87, "unit": "%"}, {"measurement": "Activity", "setting": "[11]", "value": 100, "unit": "%"}, {"measurement": "Activity", "setting": "[12]", "value": 96, "unit": "%"}, {"measurement": "Activity", "setting": "[13]", "value": 79, "unit": "%"}, {"measurement": "Activity", "setting": "[14]", "value": 100, "unit": "%"}, {"measurement": "Activity", "setting": "[15]", "value": 99, "unit": "%"}, {"measurement": "Activity", "setting": "[16]", "value": 100, "unit": "%"}, {"measurement": "Activity", "setting": "[17]", "value": 100, "unit": "%"}, {"measurement": "Activity", "setting": "[18]", "value": 93, "unit": "%"}, {"measurement": "Activity", "setting": "[19]", "value": 100, "unit": "%"}, {"measurement": "Activity", "setting": "[20]", "value": 86, "unit": "%"}, {"measurement": "Activity", "setting": "[21]", "value": 100, "unit": "%"}]}]}
